Our source for the IC50 values is BindingDB's records for doi:10.1021/jm970671g (Signal Pharmaceuticals, 1998).

Bounds are passed on as bounds.

This experiment addresses T1, Nuclear factor NF-kappa-B p105 subunit (Homo sapiens, UniProt P19838).
T1 sequence (P19838 whole entry): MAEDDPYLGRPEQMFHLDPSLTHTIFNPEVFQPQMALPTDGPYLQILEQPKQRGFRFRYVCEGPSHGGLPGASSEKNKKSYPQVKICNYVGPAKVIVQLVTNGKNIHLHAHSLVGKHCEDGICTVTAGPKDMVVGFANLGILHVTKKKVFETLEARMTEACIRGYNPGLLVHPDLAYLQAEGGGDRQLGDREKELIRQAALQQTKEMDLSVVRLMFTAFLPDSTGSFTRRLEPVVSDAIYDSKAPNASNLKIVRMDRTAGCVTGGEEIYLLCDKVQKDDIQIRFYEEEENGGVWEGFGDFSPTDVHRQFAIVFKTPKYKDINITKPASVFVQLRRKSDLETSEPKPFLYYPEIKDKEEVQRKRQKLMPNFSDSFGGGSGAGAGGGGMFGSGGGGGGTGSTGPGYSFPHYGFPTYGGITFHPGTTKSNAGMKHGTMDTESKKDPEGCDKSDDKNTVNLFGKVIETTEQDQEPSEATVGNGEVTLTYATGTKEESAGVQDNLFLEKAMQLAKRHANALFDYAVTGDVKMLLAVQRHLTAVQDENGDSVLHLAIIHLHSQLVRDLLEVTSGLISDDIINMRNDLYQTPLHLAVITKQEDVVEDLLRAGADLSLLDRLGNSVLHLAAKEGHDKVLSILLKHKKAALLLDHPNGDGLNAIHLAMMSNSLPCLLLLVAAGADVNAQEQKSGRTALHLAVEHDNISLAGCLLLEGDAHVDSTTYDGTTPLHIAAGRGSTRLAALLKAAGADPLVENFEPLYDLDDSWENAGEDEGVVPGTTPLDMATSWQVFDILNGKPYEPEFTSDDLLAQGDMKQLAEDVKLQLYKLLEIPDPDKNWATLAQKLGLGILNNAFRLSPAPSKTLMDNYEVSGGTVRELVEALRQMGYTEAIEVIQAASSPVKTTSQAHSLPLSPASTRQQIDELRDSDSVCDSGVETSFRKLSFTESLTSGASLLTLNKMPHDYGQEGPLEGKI
The experiment in a line: In vitro inhibitory activity against human Jurkat T-Cells stably transfected with an Nuclear factor kappa B transcription factor. In outline:
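Jurkat T-cells stably carrying NF-κB site (MHC promoter) on minimal SV-40 promoter driving luciferase, plated 1 × 10^6 cells/mL in 10% Serum-Plus 18 h prior. Compound in 0.2% DMSO/H2O added 0.5 h at 37 °C; induced with PMA 50 ng/mL and PHA 1 μg/mL, 5 h at 37 °C. Lysate luminescence read; IC50 = concentration halving luciferase versus control.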
With `O=C(Nc1ccccc1)c1cnc(Cl)nc1C(F)(F)F` [2-Chloro-4-trifluoromethyl-pyrimidine-5-carboxylic acid phenylamide], the IC50 – broadly, the midpoint of a concentration-inhibition curve – is > 10000 nM.
Consider `O=C(Nc1cc(Cl)cc(Cl)c1)c1cnc(Nc2ccccc2)nc1C(F)(F)F` [2-Phenylamino-4-trifluoromethyl-pyrimidine-5-carboxylic acid (3,5-dichloro-phenyl)-amide], for which the IC50 is > 10000 nM.
Next, `CCCCNc1ncc(C(=O)Nc2cc(Cl)cc(Cl)c2)c(C(F)(F)F)n1` [2-Butylamino-4-trifluoromethyl-pyrimidine-5-carboxylic acid (3,5-dichloro-phenyl)-amide]: > 10000 nM.
Next, `CN(C)c1ncc(C(=O)Nc2cc(Cl)cc(Cl)c2)c(C(F)(F)F)n1` [2-Dimethylamino-4-trifluoromethyl-pyrimidine-5-carboxylic acid (3,5-dichloro-phenyl)-amide]: > 10000 nM; `O=C(Nc1cc(Cl)c(Cl)c(Cl)c1)c1cnc(Cl)nc1C(F)(F)F` [2-Chloro-4-trifluoromethyl-pyrimidine-5-carboxylic acid (3,4,5-trichloro-phenyl)-amide]: 900 nM.
Next, `CCCCCCOC(=O)c1cc(NC(=O)c2cnc(Cl)nc2C(F)(F)F)cc(C(F)(F)F)c1` [3-[(2-Chloro-4-trifluoromethyl-pyrimidine-5-carbonyl)-amino]-5-trifluoromethyl-benzoic acid hexyl ester]: 620 nM; `O=C(OC1CCCCC1)c1cc(NC(=O)c2cnc(Cl)nc2C(F)(F)F)cc(C(F)(F)F)c1` [3-[(2-Chloro-4-trifluoromethyl-pyrimidine-5-carbonyl)-amino]-5-trifluoromethyl-benzoic acid cyclohexyl ester]: 1800 nM; `O=C(Nc1cc(Cl)cc(Cl)c1)c1cnc(N2CCCCC2)nc1C(F)(F)F` [2-Piperidin-1-yl-4-trifluoromethyl-pyrimidine-5-carboxylic acid (3,5-dichloro-phenyl)-amide]: 5000 nM.
`Cc1cc(NC(=O)c2cnc(Cl)nc2C(F)(F)F)on1` [2-Chloro-4-trifluoromethyl-pyrimidine-5-carboxylic acid (3-methyl-isoxazol-5-yl)-amide] returned a concentration for half-maximal inhibition (IC50) of 4000 nM.
The same measure for `Nc1ncc(C(=O)Nc2cc(Cl)cc(Cl)c2)c(C(F)(F)F)n1` [2-Amino-4-trifluoromethyl-pyrimidine-5-carboxylic acid (3,5-dichloro-phenyl)-amide]: > 10000 nM.
The same measure for `O=C(Nc1cc(Cl)cc(Cl)c1)c1cnc(=O)[nH]c1C(F)(F)F` [2-Hydroxy-4-trifluoromethyl-pyrimidine-5-carboxylic acid (3,5-dichloro-phenyl)-amide]: > 10000 nM.
The same measure for `O=C(Nc1cc(Cl)cc(Cl)c1)c1cnc(Cl)nc1C(F)(F)F` [2-Chloro-4-trifluoromethyl-pyrimidine-5-carboxylic acid (3,5-dichloro-phenyl)-amide]: 500 nM; for `Cc1ccc(NC(=O)c2cnc(Cl)nc2C(F)(F)F)s1` [2-Chloro-4-trifluoromethyl-pyrimidine-5-carboxylic acid (5-methyl-thiophen-2-yl)-amide]: 2300 nM; for `O=C(Nc1cc(Cl)cc(Cl)c1)c1cnc(NCc2ccccc2)nc1C(F)(F)F` [2-Benzylamino-4-trifluoromethyl-pyrimidine-5-carboxylic acid (3,5-dichloro-phenyl)-amide]: > 10000 nM.
With `O=C(Nc1cc(Cl)cc(Cl)c1)c1cnc(NC2CCCCC2)nc1C(F)(F)F` [2-Cyclohexylamino-4-trifluoromethyl-pyrimidine-5-carboxylic acid (3,5-dichloro-phenyl)-amide], the IC50 is > 10000 nM.
Next, `COc1cc(NC(=O)c2cnc(Cl)nc2C(F)(F)F)cc(OC)c1` [2-Chloro-4-trifluoromethyl-pyrimidine-5-carboxylic acid (3,5-dimethoxy-phenyl)-amide]: 1200 nM; `O=C(Nc1cc(Cl)cc(Cl)c1)c1cncnc1C(F)(F)F` [4-Trifluoromethyl-pyrimidine-5-carboxylic acid (3,5-dichloro-phenyl)-amide]: > 10000 nM.
The same measure for `Cc1cccc(C)c1NC(=O)c1cnc(Cl)nc1C(F)(F)F` [2-Chloro-4-trifluoromethyl-pyrimidine-5-carboxylic acid (2,6-dimethyl-phenyl)-amide]: > 10000 nM; for `CCOP(=O)(COC(=O)c1cc(NC(=O)c2cnc(Cl)nc2C(F)(F)F)cc(C(F)(F)F)c1)OCC` [3-[(2-Chloro-4-trifluoromethyl-pyrimidine-5-carbonyl)-amino]-5-trifluoromethyl-benzoic acid diethoxy-phosphorylmethyl ester]: 4600 nM.
The compound `CCOC(=O)c1cc(NC(=O)c2cnc(Cl)nc2C(F)(F)F)cc(C(F)(F)F)c1` [3-[(2-Chloro-4-trifluoromethyl-pyrimidine-5-carbonyl)-amino]-5-trifluoromethyl-benzoic acid ethyl ester] showed an IC50 of 280 nM.
For `COc1ncc(C(=O)Nc2cc(Cl)cc(Cl)c2)c(C(F)(F)F)n1` [2-Methoxy-4-trifluoromethyl-pyrimidine-5-carboxylic acid (3,5-dichloro-phenyl)-amide], the half-inhibitory concentration (IC50) is > 10000 nM.
Next, `CCCCCCCCOC(=O)c1cc(NC(=O)c2cnc(Cl)nc2C(F)(F)F)cc(C(F)(F)F)c1` [3-[(2-Chloro-4-trifluoromethyl-pyrimidine-5-carbonyl)-amino]-5-trifluoromethyl-benzoic acid octyl ester]: 1800 nM; `O=C(Nc1cc(C(F)(F)F)cc(C(F)(F)F)c1)c1cnc(Cl)nc1C(F)(F)F` [2-Chloro-4-trifluoromethyl-pyrimidine-5-carboxylic acid (3,5-bis-trifluoromethyl-phenyl)-amide]: 50 nM; `NC(=O)c1cc(NC(=O)c2cnc(Cl)nc2C(F)(F)F)cc(C(F)(F)F)c1` [2-Chloro-4-trifluoromethyl-pyrimidine-5-carboxylic acid (3-carbamoyl-5-trifluoromethyl-phenyl)-amide]: 5000 nM.
`O=C(Nc1ccc(C(F)(F)F)cc1)c1cnc(Cl)nc1C(F)(F)F` [2-Chloro-4-trifluoromethyl-pyrimidine-5-carboxylic acid (4-trifluoromethyl-phenyl)-amide]: it took 380 nM to reach half-maximal inhibition (IC50).
The same measure for `O=C(c1cnc(Cl)nc1C(F)(F)F)N(Cc1ccccc1)c1cc(Cl)cc(Cl)c1` [2-Chloro-4-trifluoromethyl-pyrimidine-5-carboxylic acid benzyl-(3,5-dichloro-phenyl)-amide]: 2700 nM; for `CCCCNC(=O)c1cnc(Cl)nc1C(F)(F)F` [2-Chloro-4-trifluoromethyl-pyrimidine-5-carboxylic acid butylamide]: > 10000 nM; for `CCCCNC(=O)c1cc(NC(=O)c2cnc(Cl)nc2C(F)(F)F)cc(C(F)(F)F)c1` [2-Chloro-4-trifluoromethyl-pyrimidine-5-carboxylic acid (3-butylcarbamoyl-5-trifluoromethyl-phenyl)-amide]: > 10000 nM.
The same measure for `CCCCOC(=O)c1cc(NC(=O)c2cnc(Cl)nc2C(F)(F)F)cc(C(F)(F)F)c1` [3-[(2-Chloro-4-trifluoromethyl-pyrimidine-5-carbonyl)-amino]-5-trifluoromethyl-benzoic acid butyl ester]: 170 nM; for `O=C(Nc1cc(Cl)nc(Cl)n1)c1cnc(Cl)nc1C(F)(F)F` [2-Chloro-4-trifluoromethyl-pyrimidine-5-carboxylic acid (2,6-dichloro-pyrimidin-4-yl)-amide]: 800 nM; for `CN(C(=O)c1cnc(Cl)nc1C(F)(F)F)c1cc(Cl)cc(Cl)c1` [2-Chloro-4-trifluoromethyl-pyrimidine-5-carboxylic acid (3,5-dichloro-phenyl)-methyl-amide]: 2300 nM.
